Test results as given in ChEMBL document CHEMBL1152488, “Synthesis and evaluation of pyrido[1,2-a]pyrimidines as inhibitors of nitric oxide synthases” (Eur J Med Chem, 2009).

Target: Nitric oxide synthase, inducible (Homo sapiens) (UniProt P35228)
Experiment: Inhibition of human iNOS expressed in insect Sf9 cells assessed as residual activity at 100 uM by Griess assay relative to control
Details: not given
Outline: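 Human iNOS made in Sf9 cells, incubated at 37 °C for 20 min in 50 mM triethanolamine pH 7.5 with 1 mM Mg2+, FAD/FMN 5 µM each, 0.5 mM NADPH, 10 µM H4B, CaM and 1 mM L-arginine. Compound 100 µM final. NADPH cleared with lactate dehydrogenase/pyruvate before Griess reaction (543 nm). Residual activity relative to 1% DMSO control; mean of 5 experiments.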

Nitric oxide synthase, inducible (Homo sapiens), sequence (P35228 whole entry): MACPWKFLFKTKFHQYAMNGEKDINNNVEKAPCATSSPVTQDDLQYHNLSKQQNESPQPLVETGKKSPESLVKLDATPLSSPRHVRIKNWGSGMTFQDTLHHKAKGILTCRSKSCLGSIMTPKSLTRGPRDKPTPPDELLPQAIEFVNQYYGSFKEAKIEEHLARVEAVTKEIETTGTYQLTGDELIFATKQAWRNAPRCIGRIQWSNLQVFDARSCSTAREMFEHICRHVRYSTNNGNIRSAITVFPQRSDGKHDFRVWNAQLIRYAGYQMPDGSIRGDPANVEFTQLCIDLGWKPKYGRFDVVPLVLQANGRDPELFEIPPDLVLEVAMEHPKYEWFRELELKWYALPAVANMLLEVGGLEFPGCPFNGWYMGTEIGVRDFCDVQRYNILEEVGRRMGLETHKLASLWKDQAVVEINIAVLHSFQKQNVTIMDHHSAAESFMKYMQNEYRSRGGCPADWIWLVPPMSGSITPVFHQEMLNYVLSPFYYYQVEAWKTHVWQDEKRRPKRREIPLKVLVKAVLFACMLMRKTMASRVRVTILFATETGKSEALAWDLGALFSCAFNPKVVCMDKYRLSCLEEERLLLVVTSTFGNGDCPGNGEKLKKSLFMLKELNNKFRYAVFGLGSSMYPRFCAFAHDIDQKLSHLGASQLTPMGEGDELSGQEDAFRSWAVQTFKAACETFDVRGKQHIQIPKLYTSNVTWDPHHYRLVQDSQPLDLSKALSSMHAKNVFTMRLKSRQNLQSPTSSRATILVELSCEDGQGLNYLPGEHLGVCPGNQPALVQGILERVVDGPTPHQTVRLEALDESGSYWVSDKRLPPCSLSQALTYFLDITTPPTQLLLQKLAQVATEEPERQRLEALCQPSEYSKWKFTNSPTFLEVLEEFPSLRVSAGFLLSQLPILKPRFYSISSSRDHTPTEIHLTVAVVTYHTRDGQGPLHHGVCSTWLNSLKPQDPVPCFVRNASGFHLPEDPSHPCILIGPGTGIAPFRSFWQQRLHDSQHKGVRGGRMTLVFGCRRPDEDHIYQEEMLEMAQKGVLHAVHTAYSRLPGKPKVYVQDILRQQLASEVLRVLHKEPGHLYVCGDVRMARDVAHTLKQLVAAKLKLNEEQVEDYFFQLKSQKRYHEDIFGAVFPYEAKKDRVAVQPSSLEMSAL

SMILES	Activity
CC1=CC=CC2=NCC(C(=O)c3ccc(-c4ccccc4)cc3)CN12 (stereo unspecified)	86%
COc1ccc(COc2ccc(C(=O)C3CN=C4C=C(C)C=CN4C3)cc2)cc1 (stereo unspecified)	101%
Cc1cc(C)nc(N)c1	7%
CC1=CC=CC2=NCC(C(=O)c3ccc4cc(C)ccc4c3)CN12 (stereo unspecified)	88%
Nc1ccccn1	95%
O=C(c1ccc(F)cc1)C1CN=C2C=CC=CN2C1 (stereo unspecified)	67%

Second part, the compound after the results:

Activity	SMILES
93%	CC1=CC2=NCC(C(=O)c3ccc(C(=O)O)cc3)CN2C=C1 (stereo unspecified)
54%	CC1=CC2=NCC(C(=O)c3ccc(C#N)cc3)CN2C=C1 (stereo unspecified)
70%	CC1=CC2=NCC(C(=O)c3ccc(C4CCCCC4)cc3)CN2C=C1 (stereo unspecified)
73%	CC1=CC2=NCC(C(=O)c3ccc(OCc4ccccc4)cc3)CN2C=C1 (stereo unspecified)
98%	CC1=CC2=NCC(C(=O)c3ccc(-c4ccc(C(=O)O)cc4)cc3)CN2C=C1 (stereo unspecified)
30%	CC1=CC2=NCC(C(=O)c3ccc(O)cc3)CN2C=C1 (stereo unspecified)

Target: T1, Nitric oxide synthase 3 (Homo sapiens) (UniProt P29474)
T1 sequence (whole entry): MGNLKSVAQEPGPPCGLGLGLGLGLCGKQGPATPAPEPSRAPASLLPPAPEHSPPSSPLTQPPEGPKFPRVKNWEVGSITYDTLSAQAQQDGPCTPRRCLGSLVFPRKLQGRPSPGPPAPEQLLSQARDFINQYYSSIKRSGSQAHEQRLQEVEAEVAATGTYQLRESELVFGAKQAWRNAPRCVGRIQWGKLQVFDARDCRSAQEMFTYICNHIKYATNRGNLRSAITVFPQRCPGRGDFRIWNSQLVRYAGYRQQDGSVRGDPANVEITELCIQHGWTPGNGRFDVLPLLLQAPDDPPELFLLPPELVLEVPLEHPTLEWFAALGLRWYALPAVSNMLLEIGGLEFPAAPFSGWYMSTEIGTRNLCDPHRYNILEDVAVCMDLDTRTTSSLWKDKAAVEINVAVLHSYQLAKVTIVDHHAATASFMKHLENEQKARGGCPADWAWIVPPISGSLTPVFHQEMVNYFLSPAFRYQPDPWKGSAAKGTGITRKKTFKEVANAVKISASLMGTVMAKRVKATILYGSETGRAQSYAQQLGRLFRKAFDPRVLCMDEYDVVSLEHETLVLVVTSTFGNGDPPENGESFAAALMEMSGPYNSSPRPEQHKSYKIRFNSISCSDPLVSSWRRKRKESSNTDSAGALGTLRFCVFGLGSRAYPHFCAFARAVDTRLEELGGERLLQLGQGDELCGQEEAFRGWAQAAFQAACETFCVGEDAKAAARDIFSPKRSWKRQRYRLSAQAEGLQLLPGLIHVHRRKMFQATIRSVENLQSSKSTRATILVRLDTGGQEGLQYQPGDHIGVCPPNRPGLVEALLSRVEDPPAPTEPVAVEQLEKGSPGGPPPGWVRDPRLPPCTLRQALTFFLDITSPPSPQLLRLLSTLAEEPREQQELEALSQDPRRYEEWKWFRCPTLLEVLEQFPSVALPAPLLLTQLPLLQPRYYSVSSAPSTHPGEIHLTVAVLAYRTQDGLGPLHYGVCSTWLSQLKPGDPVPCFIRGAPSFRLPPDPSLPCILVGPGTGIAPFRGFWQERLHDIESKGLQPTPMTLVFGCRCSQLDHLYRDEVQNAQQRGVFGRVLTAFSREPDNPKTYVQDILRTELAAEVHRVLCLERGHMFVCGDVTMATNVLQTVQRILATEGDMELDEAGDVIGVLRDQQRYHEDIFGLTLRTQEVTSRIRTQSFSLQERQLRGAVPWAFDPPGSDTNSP
Experiment: Inhibition of human eNOS assessed as residual activity at 100 uM by Griess assay relative to control
Details: not given
Outline: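 Human eNOS expressed in Pichia pastoris. Incubated 20 min at 37 °C in triethanolamine pH 7.5 with 0.5 mM Ca2+, CaM, H4B 10 µM, FAD/FMN 5 µM, NADPH 0.5 mM, L-arginine 1 mM and compound at 100 µM final. Nitrite read by Griess (543 nm) after LDH/pyruvate NADPH removal; % of 1% DMSO control from 5 experiments.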

SMILES	Activity
CC1=CC=CC2=NCC(C(=O)c3ccc(-c4ccccc4)cc3)CN12 (stereo unspecified)	20%
COc1ccc(COc2ccc(C(=O)C3CN=C4C=C(C)C=CN4C3)cc2)cc1 (stereo unspecified)	46%
Cc1cc(C)nc(N)c1	12%
CC1=CC=CC2=NCC(C(=O)c3ccc4cc(C)ccc4c3)CN12 (stereo unspecified)	75%
Nc1ccccn1	94%
O=C(c1ccc(F)cc1)C1CN=C2C=CC=CN2C1 (stereo unspecified)	79%

Next, values leading:

Activity	SMILES
94%	CC1=CC2=NCC(C(=O)c3ccc(C(=O)O)cc3)CN2C=C1 (stereo unspecified)
75%	CC1=CC2=NCC(C(=O)c3ccc(C#N)cc3)CN2C=C1 (stereo unspecified)
42%	CC1=CC2=NCC(C(=O)c3ccc(C4CCCCC4)cc3)CN2C=C1 (stereo unspecified)
75%	CC1=CC2=NCC(C(=O)c3ccc(OCc4ccccc4)cc3)CN2C=C1 (stereo unspecified)
91%	CC1=CC2=NCC(C(=O)c3ccc(-c4ccc(C(=O)O)cc4)cc3)CN2C=C1 (stereo unspecified)
46%	CC1=CC2=NCC(C(=O)c3ccc(O)cc3)CN2C=C1 (stereo unspecified)

Tested on: not listed separately
Experiment: Lipophilicity, log D at pH 7.4 by HPLC method
Details: buffer

SMILES	logD
CC1=CC=CC2=NCC(C(=O)c3ccc(-c4ccccc4)cc3)CN12 (stereo unspecified)	2.1
CC1=CC=CC2=NCC(C(=O)c3ccc4cc(C)ccc4c3)CN12 (stereo unspecified)	2.1
